Our source for the Emax, EC50 and Activity values is ChEMBL document CHEMBL2321827, “Allopregnanolone and pregnanolone analogues modified in the C ring: synthesis and activity” (J Med Chem, 2013).

Bounds are passed on as bounds.

Holding throughout (assay type): cell-based
Assay [1] relates to Cerebral cortex neuron. The assay is described as follows: Stimulation of [3H]flunitrazepam binding to GABA type A receptor in mouse primary cortical neurons at 100 uM after 30 mins by liquid scintillation counting analysis relative to allopregnanolone. Put shortly:
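Intact E16 mouse cortical neurons cultured 7–9 days, washed in HEPES pH 7.3, then incubated 30 min at 25 °C with 1.3–2.0 nM [3H]flunitrazepam and 100 μM compound in triplicate. Nonspecific binding was defined with 20 μM diazepam and radioactivity counted by scintillation. Binding increase is given as % of the maximal effect of 60 μM allopregnanolone, mean ± sd, n = 2–4.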

Assay [2] is described as follows: Stimulation of [3H]flunitrazepam binding to GABA type A receptor in mouse primary cortical neurons after 30 mins by liquid scintillation counting analysis. The conditions noted are these: cerebral cortex neuron. A digest of the protocol: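 Cortical neurons from E16 mouse embryos, cultured 7–9 days with FUdR/uridine against glia, then washed in HEPES buffer pH 7.3. Intact cells were incubated with 1.3–2.0 nM [3H]flunitrazepam and compound (1 nM–300 μM, ≥6 concentrations, triplicate, final DMSO 100 μM) for 30 min at 25 °C. Nonspecific binding used 20 μM diazepam. EC50 came from a sigmoid fit, mean ± sd, n = 2–4.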

Assay [3] deals with Cerebral cortex neuron. Briefly: Stimulation of [3H]flunitrazepam binding to GABA type A receptor in primary cortical neurons relative to allopregnanolone.

What is called Emax is the greatest response seen or fitted, relative to the assay's reference. As a reminder, the EC50 is the concentration that produces a half-maximal response. In the assay on Cerebral cortex neuron [1], `CC(=O)[C@H]1CC[C@H]2[C@@H]3CC[C@H]4C[C@H](O)CC[C@]4(C)[C@H]3[C@@H]3O[C@@H]3[C@]12C` had a maximum response (Emax) of 9%. The 50% effective concentration (EC50) in assay [2] is greater than 300 µM.

`CC(=O)[C@H]1CC[C@H]2[C@@H]3CC[C@H]4C[C@H](O)CC[C@]4(C)[C@H]3C[C@@H](N)[C@]12C`: the maximal response (Emax) with Cerebral cortex neuron [1] amounted to 0%. In assay [2], this compound gave a concentration for a half-maximal effect (EC50) greater than 300 µM.

Consider `CC(=O)[C@H]1CC[C@H]2[C@@H]3CC[C@H]4C[C@H](O)CC[C@]4(C)[C@H]3C=C[C@]12C`, for which the maximal effect (Emax) in the assay with Cerebral cortex neuron [1] was 67%. Also, the midpoint of the response in assay [2], the EC50, lay at 7.4 µM.

As for `CC(=O)[C@H]1CC[C@H]2[C@@H]3CC[C@@H]4C[C@H](O)CC[C@]4(C)[C@H]3[C@H](O)C[C@]12C`, in the assay with Cerebral cortex neuron [1], the Emax is 43%. Moreover, in assay [2], the midpoint of the response, the EC50, lay at 71 µM.

`C#C[C@]1(O)C[C@]2(C)[C@@H](C(C)=O)CC[C@H]2[C@@H]2CC[C@@H]3C[C@H](O)CC[C@]3(C)[C@H]21`: the Emax with Cerebral cortex neuron [1] came to 91%. In addition, the response in assay [2] was half-maximal at 14 µM (EC50).

As for `CC(=O)[C@H]1CC[C@H]2[C@@H]3CC[C@H]4C[C@H](O)CC[C@]4(C)[C@H]3C(=O)C[C@]12C` [ALFAXALONE], in the assay on Cerebral cortex neuron [1], the Emax turned out to be 92%. The concentration for a half-maximal effect (EC50) in assay [2] is 4.6 µM.

The compound `CC(=O)[C@H]1CC[C@H]2[C@@H]3CC[C@H]4C[C@H](O)CC[C@]4(C)[C@H]3[C@H](O)C[C@]12C` displayed an Emax in the assay on Cerebral cortex neuron [1] of 28%. The EC50 in assay [2] is greater than 300 µM.

In the case of `CC(=O)[C@H]1CC[C@H]2[C@@H]3CC[C@@H]4C[C@H](O)CC[C@]4(C)[C@H]3[C@](O)(C#Cc3ccccc3)C[C@]12C`, in the assay on Cerebral cortex neuron [1], the maximal effect (Emax) was 116%. This compound also yielded an EC50 in assay [2] of 1.2 µM.

The compound `C=C1C[C@]2(C)[C@@H](C(C)=O)CC[C@H]2[C@@H]2CC[C@H]3C[C@H](O)CC[C@]3(C)[C@@H]12` showed a maximal effect (Emax) in the assay with Cerebral cortex neuron [1] of 102%. This compound registered an EC50 in assay [2] of 1.2 µM.

In the assay with Cerebral cortex neuron [1], `CC(=O)[C@H]1CC[C@H]2[C@@H]3CC[C@@H]4C[C@@](O)(C#Cc5ccccc5)CC[C@]4(C)[C@H]3[C@](O)(C#Cc3ccccc3)C[C@]12C` displayed a maximal effect (Emax) of 0%. In addition, in assay [2], the EC50 was greater than 100 µM.

The compound `CC(=O)[C@H]1CC[C@H]2[C@@H]3CC[C@H]4C[C@H](O)CC[C@]4(C)[C@H]3[C@H](N)C[C@]12C` yielded a maximal effect (Emax) in the assay with Cerebral cortex neuron [1] of 45%. Besides, the EC50 in assay [2] amounted to 154 µM.

On to `CC(=O)[C@H]1CC[C@H]2[C@@H]3CC[C@H]4C[C@H](N)CC[C@]4(C)[C@H]3CC[C@]12C`, for which the Activity in the assay on Cerebral cortex neuron [3] was 56%.

The compound `CC(=O)[C@H]1CC[C@H]2[C@@H]3CC[C@@H]4C[C@H](O)CC[C@]4(C)[C@H]3[C@@H](O)C[C@]12C` showed an Emax with Cerebral cortex neuron [1] of 25%. For the same compound, the EC50 in assay [2] is greater than 300 µM.

The compound `CC(=O)[C@H]1CC[C@H]2[C@@H]3CC[C@H]4C[C@H](O)CC[C@]4(C)[C@H]3[C@@H](C)C[C@]12C` came in with an Emax in the assay on Cerebral cortex neuron [1] of 97%. The same compound yielded a 50% effective concentration (EC50) in assay [2] of 8 µM.

In the assay on Cerebral cortex neuron [1], `CC(=O)[C@H]1CC[C@H]2[C@@H]3CC[C@H]4C[C@H](O)CC[C@]4(C)[C@H]3C[C@H](O)[C@]12C` displayed a maximal response (Emax) of 60%. Moreover, it took 46 µM to reach a half-maximal effect in assay [2] (EC50).

`C=C1C[C@]2(C)[C@@H](C(C)=O)CC[C@H]2[C@@H]2CC[C@@H]3C[C@H](O)CC[C@]3(C)[C@@H]12` yielded a maximum response (Emax) with Cerebral cortex neuron [1] of 28%. The same compound registered an EC50 in assay [2] of 37.5 µM.

The compound `C#C[C@@]1(O)CC[C@@]2(C)[C@H](CC[C@H]3[C@@H]4CC[C@H](C(C)=O)[C@@]4(C)C[C@@](O)(C#C)[C@@H]32)C1` showed an Emax in the assay with Cerebral cortex neuron [1] of 61%. Besides, in assay [2], the response was half-maximal at 75 µM (EC50).

`CC(=O)[C@H]1CC[C@H]2[C@@H]3CC[C@H]4C[C@H](O)CC[C@]4(C)[C@H]3C[C@@H](O)[C@]12C` had an Emax in the assay on Cerebral cortex neuron [1] of 28%. Further, in assay [2], a half-maximal response (EC50) required 173 µM.

Compound `CC(=O)[C@H]1CC[C@H]2[C@@H]3CC[C@@H]4C[C@H](O)CC[C@]4(C)[C@H]3C(=O)C[C@]12C` [RENANOLONE] had an Emax with Cerebral cortex neuron [1] of 42%. The same compound came in with an EC50 in assay [2] of 94 µM.

In the case of `CC(=O)N[C@@H]1C[C@H]2[C@@H](CC[C@H]3C[C@H](O)CC[C@@]32C)[C@@H]2CC[C@H](C(C)=O)[C@@]12C`, the maximal response (Emax) in the assay on Cerebral cortex neuron [1] turned out to be 0%. Also, the concentration giving a half-maximal response (EC50) in assay [2] is greater than 100 µM.

The compound `CC(=O)[C@H]1CC[C@H]2[C@@H]3CC[C@@H]4C[C@H](O)CC[C@]4(C)C3=C(C)C[C@]12C` had an Emax in the assay on Cerebral cortex neuron [1] of 97%. In assay [2], this compound returned an EC50 of 3 µM.

For the compound `CC(=O)[C@H]1CC[C@H]2[C@@H]3CC[C@H]4C[C@H](O)CC[C@]4(C)[C@H]3[C@@H](N)C[C@]12C`, the maximal effect (Emax) with Cerebral cortex neuron [1] was found to be 140%. Also, the EC50 in assay [2] was determined as 5.9 µM.

On to `CC(=O)[C@H]1CC[C@H]2[C@@H]3CC[C@H]4C[C@H](O)CC[C@]4(C)[C@H]3[C@@H](O)C[C@]12C`, for which the maximal effect (Emax) in the assay with Cerebral cortex neuron [1] is 117%. In assay [2], this compound displayed a concentration giving a half-maximal response (EC50) of 32 µM.

With `C#C[C@]1(O)C[C@]2(C)[C@@H](C(C)=O)CC[C@H]2[C@@H]2CC[C@H]3C[C@H](O)CC[C@]3(C)[C@H]21`, in the assay on Cerebral cortex neuron [1], the Emax amounted to 87%. For the same compound, a half-maximal effect in assay [2] (EC50) was put at 32 µM.

`CC(=O)[C@H]1CC[C@H]2[C@@H]3CC[C@@H]4C[C@H](O)CC[C@]4(C)[C@H]3[C@@H](C)C[C@]12C` gave a maximal effect (Emax) with Cerebral cortex neuron [1] of 71%. The 50% effective concentration (EC50) in assay [2] is 14 µM.
